{
  "source": "PubChem BioAssay",
  "note": "Calls of active or inactive are those of the source.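 Rule for the calls, unless noted: active = viability at or under a set limit in both replicates, limit being median viability minus 3 SD (cut at about 48% in these data, passing the limit was not always enough); inconclusive = at or under the limit in just one replicate; inactive = at or above the limit in both replicates.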",
  "data": [
    {"test": "HUVEC growth inhibition – cell-based, human, primary screen (AID 575;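 active = viability at or below 30% in both replicate assays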;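 note: 100% = median of untreated cell wells with 0.1% DMSO on each plate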)", "details": "HUVEC proliferation, CellTiter-Glo luminescence, 72 h; at 10 µM; hits give low values", "procedure,_shortened": "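material = primary HUVEC, no more than 12 passages | input = 1250 cells per well | controls = vehicle and MePR control wells | measured by = CTG luminescence | times = 72 h compound incubation | format = collagen-coated 384-well format | read-out = % viability vs DMSO wells | doses = single 10 µM dose, 0.1% DMSO, from 5x medium stock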", "values": [
      {"smiles": "CC(=O)Nc1ccc(S(=O)(=O)N(C2=NCC(C)S2)c2ccccc2)cc1", "note": "(stereo not given)", "viability": "80.3% (inactive)"},
      {"smiles": "CCOc1nc(-c2ccccc2)ccc1-c1noc(-c2ccc(OC)c(OC)c2)n1", "viability": "85.1% (inactive)"},
      {"smiles": "Clc1ccc2c(c1)[C@H]1OCC[C@H]1[C@@H](c1ccco1)N2", "viability": "89.6% (inactive)"},
      {"smiles": "O=C(CSc1ccc(-c2ccccc2)nn1)N1CCOCC1", "viability": "105% (inactive)"},
      {"smiles": "COc1cc(CO)cc(-c2cc(CO)cc(OC)c2OC)c1OC", "viability": "95.8% (inactive)"},
      {"smiles": "NCCCCCc1nnc(SC/C=C/c2ccccc2)o1", "viability": "73.8% (inactive)"},
      {"smiles": "O=c1c2[nH]c3ccc(Cl)cc3c2ncn1Cc1ccccn1", "viability": "107% (inactive)"},
      {"smiles": "CN(c1ccccc1C(=O)NCC1CCCO1)S(C)(=O)=O", "note": "(stereo not given)", "viability": "103% (inactive)"},
      {"smiles": "COc1ccc(N2C(=O)c3cccc4cccc(c34)C2=O)nn1", "viability": "90.8% (inactive)"},
      {"smiles": "CS(=O)(=O)NCC(c1cccnc1)N1CCN(c2ccc(F)cc2)CC1", "note": "(stereo not given)", "viability": "113% (inactive)"},
      {"smiles": "CNC(=O)Oc1ccc2c(c1)[C@]1(C)CCN(C)[C@@H]1N2C", "viability": "104% (inactive)"},
      {"smiles": "NC(N)=Nc1nc(CSCC/C(N)=N/S(N)(=O)=O)cs1", "viability": "98.5% (inactive)"},
      {"smiles": "CC(OC(=O)c1ccco1)C(=O)NCc1cccs1", "note": "(stereo not given)", "viability": "90.3% (inactive)"},
      {"smiles": "COc1ccc(OC)c(NC(=O)CS(=O)(=O)c2ccccc2)c1", "viability": "94.7% (inactive)"},
      {"smiles": "Cc1cccc(C)c1-n1nnnc1SCSc1nnnn1-c1c(C)cccc1C", "viability": "66.8% (inactive)"},
      {"smiles": "Nc1nc2ccc(OC(F)(F)F)cc2s1", "viability": "76.5% (inactive)"},
      {"smiles": "COc1ccccc1CC(=O)NCC1CCCO1", "note": "(stereo not given)", "viability": "113% (inactive)"},
      {"smiles": "Cc1nc(N)[nH]c(=O)c1CCC(=O)OCC(C)C", "viability": "89.7% (inactive)"},
      {"smiles": "CN1[C@@H]2CC(OC(=O)[C@H](CO)c3ccccc3)C[C@H]1[C@@H]1O[C@@H]12", "note": "(stereo not given in full)", "viability": "96.7% (inactive)"},
      {"smiles": "Cn1c(=O)c2[nH]cnc2n(C)c1=O", "viability": "107% (inactive)"},
      {"smiles": "Cc1c(NC(=O)C(C)Oc2ncnc3ccccc23)c(=O)n(-c2ccccc2)n1C", "note": "(stereo not given)", "viability": "91.9% (inactive)"},
      {"smiles": "O=C(Cn1c(-c2cncs2)nc2ccccc21)NC1CCCC1", "viability": "103% (inactive)"},
      {"smiles": "COC(=O)Nc1sccc1C(=O)Nc1sccc1C(=O)OC", "viability": "88.5% (inactive)"},
      {"smiles": "O=C1C2CC=C(Cl)CC2C(=O)N1CNc1ccccn1", "note": "(stereo not given)", "viability": "108% (inactive)"},
      {"smiles": "CCOCCCNC(=O)C1CC(=O)N(C2CCCC2)C1", "note": "(stereo not given)", "viability": "97.7% (inactive)"},
      {"smiles": "Cc1ccccc1Nc1nc(N)nc(CSCc2c(C)noc2C)n1", "viability": "101% (inactive)"},
      {"smiles": "O=C1OCCC1Sc1ncnc2sccc12", "note": "(stereo not given)", "viability": "107% (inactive)"},
      {"smiles": "CC(C)N(C(=O)N1CCC(c2nc(-c3ccncc3)no2)CC1)C(C)C", "viability": "105% (inactive)"},
      {"smiles": "COc1cccc2sc(NC(=O)c3ccc(S(=O)(=O)N4CCOCC4)cc3)nc12", "viability": "85.5% (inactive)"},
      {"smiles": "Cc1ccc(S(=O)(=O)N2CCN(C(=O)N3CCOCC3)C2C)cc1", "note": "(stereo not given)", "viability": "103% (inactive)"},
      {"smiles": "Cc1cc(C)n(CC(=O)O)n1", "viability": "106% (inactive)"},
      {"smiles": "O=C(O)C1CCCN1C(=O)c1cccs1", "note": "(stereo not given)", "viability": "88.3% (inactive)"},
      {"smiles": "O=C(NCCCN1CCN(c2cccc(Cl)c2)CC1)c1ccc(N2CCCC2=O)cc1", "viability": "76.1% (inactive)"},
      {"smiles": "Cc1nccn1CCCN1C(=O)OC2(CCCCC2)C1(C)O", "note": "(stereo not given)", "viability": "88.1% (inactive)"},
      {"smiles": "CN1CC=C2C(C#N)=C(N)C(C#N)(C#N)C(c3cccc(Cl)c3Cl)C2C1", "note": "(stereo not given)", "viability": "69.7% (inactive)"},
      {"smiles": "CC(=O)OCC(=O)[C@@]12OC(C)(C)O[C@@H]1C[C@H]1[C@@H]3C[C@H](F)C4=CC(=O)C=C[C@]4(C)[C@@]3(F)[C@@H](O)C[C@@]12C", "viability": "62.1% (inactive)"},
      {"smiles": "CCOc1nc(OCC)nc(N2CCC(C)CC2)n1", "viability": "108% (inactive)"},
      {"smiles": "CCOc1ccc(-c2nc(C#N)c(NCc3ccc4c(c3)OCO4)o2)cc1", "viability": "58.8% (inactive)"},
      {"smiles": "Cc1cccc(N2CCN(C(=O)C3CCCN(S(=O)(=O)c4cnc[nH]4)C3)CC2C)c1", "note": "(stereo not given)", "viability": "90.2% (inactive)"},
      {"smiles": "CC(=O)c1ccccc1OCCn1nnc(-c2ccc(C)cc2)n1", "viability": "83.6% (inactive)"}
    ]},
    {"test": "growth inhibitors of H69AR lung tumor, primary screen, human, duplicate replicates (AID 580);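 note: 100% = mean luminescence of untreated wells and 0% = no signal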", "details": "H69AR lung tumor cells viability, ATP luminescence, 72 h; at 10 µM; hits give low values", "values": [
      {"smiles": "CC(=O)Nc1ccc(S(=O)(=O)N(C2=NCC(C)S2)c2ccccc2)cc1", "note": "(stereo not given)", "viability": "91.7% (inactive)"},
      {"smiles": "CCOc1nc(-c2ccccc2)ccc1-c1noc(-c2ccc(OC)c(OC)c2)n1", "viability": "67.1% (inactive)"},
      {"smiles": "Clc1ccc2c(c1)[C@H]1OCC[C@H]1[C@@H](c1ccco1)N2", "viability": "86% (inactive)"},
      {"smiles": "O=C(CSc1ccc(-c2ccccc2)nn1)N1CCOCC1", "viability": "95.2% (inactive)"},
      {"smiles": "COc1cc(CO)cc(-c2cc(CO)cc(OC)c2OC)c1OC", "viability": "92.5% (inactive)"},
      {"smiles": "NCCCCCc1nnc(SC/C=C/c2ccccc2)o1", "viability": "89.9% (inactive)"},
      {"smiles": "O=c1c2[nH]c3ccc(Cl)cc3c2ncn1Cc1ccccn1", "viability": "101% (inactive)"},
      {"smiles": "CN(c1ccccc1C(=O)NCC1CCCO1)S(C)(=O)=O", "note": "(stereo not given)", "viability": "101% (inactive)"},
      {"smiles": "COc1ccc(N2C(=O)c3cccc4cccc(c34)C2=O)nn1", "viability": "92.3% (inactive)"},
      {"smiles": "CS(=O)(=O)NCC(c1cccnc1)N1CCN(c2ccc(F)cc2)CC1", "note": "(stereo not given)", "viability": "92.2% (inactive)"},
      {"smiles": "CNC(=O)Oc1ccc2c(c1)[C@]1(C)CCN(C)[C@@H]1N2C", "viability": "93.9% (inactive)"},
      {"smiles": "NC(N)=Nc1nc(CSCC/C(N)=N/S(N)(=O)=O)cs1", "viability": "95.8% (inactive)"},
      {"smiles": "CC(OC(=O)c1ccco1)C(=O)NCc1cccs1", "note": "(stereo not given)", "viability": "97.4% (inactive)"},
      {"smiles": "COc1ccc(OC)c(NC(=O)CS(=O)(=O)c2ccccc2)c1", "viability": "86.3% (inactive)"},
      {"smiles": "Cc1cccc(C)c1-n1nnnc1SCSc1nnnn1-c1c(C)cccc1C", "viability": "72.1% (inactive)"},
      {"smiles": "Nc1nc2ccc(OC(F)(F)F)cc2s1", "viability": "71.9% (inactive)"},
      {"smiles": "COc1ccccc1CC(=O)NCC1CCCO1", "note": "(stereo not given)", "viability": "99% (inactive)"},
      {"smiles": "Cc1nc(N)[nH]c(=O)c1CCC(=O)OCC(C)C", "viability": "91.2% (inactive)"},
      {"smiles": "CN1[C@@H]2CC(OC(=O)[C@H](CO)c3ccccc3)C[C@H]1[C@@H]1O[C@@H]12", "note": "(stereo not given in full)", "viability": "102% (inactive)"},
      {"smiles": "Cn1c(=O)c2[nH]cnc2n(C)c1=O", "viability": "97.4% (inactive)"},
      {"smiles": "Cc1c(NC(=O)C(C)Oc2ncnc3ccccc23)c(=O)n(-c2ccccc2)n1C", "note": "(stereo not given)", "viability": "97% (inactive)"},
      {"smiles": "O=C(Cn1c(-c2cncs2)nc2ccccc21)NC1CCCC1", "viability": "106% (inactive)"},
      {"smiles": "COC(=O)Nc1sccc1C(=O)Nc1sccc1C(=O)OC", "viability": "52.2% (inactive)"},
      {"smiles": "O=C1C2CC=C(Cl)CC2C(=O)N1CNc1ccccn1", "note": "(stereo not given)", "viability": "98.8% (inactive)"},
      {"smiles": "CCOCCCNC(=O)C1CC(=O)N(C2CCCC2)C1", "note": "(stereo not given)", "viability": "94.6% (inactive)"},
      {"smiles": "Cc1ccccc1Nc1nc(N)nc(CSCc2c(C)noc2C)n1", "viability": "96.4% (inactive)"},
      {"smiles": "O=C1OCCC1Sc1ncnc2sccc12", "note": "(stereo not given)", "viability": "104% (inactive)"},
      {"smiles": "CC(C)N(C(=O)N1CCC(c2nc(-c3ccncc3)no2)CC1)C(C)C", "viability": "102% (inactive)"},
      {"smiles": "COc1cccc2sc(NC(=O)c3ccc(S(=O)(=O)N4CCOCC4)cc3)nc12", "viability": "86.7% (inactive)"},
      {"smiles": "Cc1ccc(S(=O)(=O)N2CCN(C(=O)N3CCOCC3)C2C)cc1", "note": "(stereo not given)", "viability": "99% (inactive)"},
      {"smiles": "Cc1cc(C)n(CC(=O)O)n1", "viability": "88.4% (inactive)"},
      {"smiles": "O=C(O)C1CCCN1C(=O)c1cccs1", "note": "(stereo not given)", "viability": "103% (inactive)"},
      {"smiles": "O=C(NCCCN1CCN(c2cccc(Cl)c2)CC1)c1ccc(N2CCCC2=O)cc1", "viability": "89.1% (inactive)"},
      {"smiles": "Cc1nccn1CCCN1C(=O)OC2(CCCCC2)C1(C)O", "note": "(stereo not given)", "viability": "98.5% (inactive)"},
      {"smiles": "CN1CC=C2C(C#N)=C(N)C(C#N)(C#N)C(c3cccc(Cl)c3Cl)C2C1", "note": "(stereo not given)", "viability": "61.1% (inactive)"},
      {"smiles": "CC(=O)OCC(=O)[C@@]12OC(C)(C)O[C@@H]1C[C@H]1[C@@H]3C[C@H](F)C4=CC(=O)C=C[C@]4(C)[C@@]3(F)[C@@H](O)C[C@@]12C", "viability": "106% (inactive)"},
      {"smiles": "CCOc1nc(OCC)nc(N2CCC(C)CC2)n1", "viability": "84.9% (inactive)"},
      {"smiles": "CCOc1ccc(-c2nc(C#N)c(NCc3ccc4c(c3)OCO4)o2)cc1", "viability": "70.4% (inactive)"},
      {"smiles": "Cc1cccc(N2CCN(C(=O)C3CCCN(S(=O)(=O)c4cnc[nH]4)C3)CC2C)c1", "note": "(stereo not given)", "viability": "95.6% (inactive)"},
      {"smiles": "CC(=O)c1ccccc1OCCn1nnc(-c2ccc(C)cc2)n1", "viability": "80.1% (inactive)"}
    ]}
  ]
}
